This is an account of results in ChEMBL document CHEMBL3232842, “Synthesis and pharmacological evaluation of novel limonin derivatives as anti-inflammatory and analgesic agents with high water solubility” (Bioorg Med Chem Lett, 2014).

Active and inactive are the calls of the source. No cut-off for these calls is given here.

Broadly, the pKa is the pH at which an ionisable group is half protonated. What is called logD is the decadic logarithm of the distribution of all forms, ionised or not, between an organic phase and buffer at a given pH. In general, thermodynamic solubility refers to solubility found after equilibrating the solid with the medium.

Tested on in the first data set: not listed separately
Nature of the data set: Dissociation constant, pKa of the compound.
Settings: not given
The class given is physicochemical.
`CN(C)CCO/N=C1/C[C@H]2C(C)(C)O[C@H]3CC(=O)OC[C@]32[C@H]2CC[C@]3(C)C(=CC(=O)O[C@H]3c3ccoc3)[C@]12C.Cl` registered a pKa of 8.88.

Compound `CN(C)CCCO/N=C1/C[C@H]2C(C)(C)O[C@H]3CC(=O)OC[C@]32[C@H]2CC[C@]3(C)C(=CC(=O)O[C@H]3c3ccoc3)[C@]12C.Cl` yielded a pKa of 9.39.

In turn, `CC1(C)O[C@H]2CC(=O)OC[C@]23[C@H]2CC[C@@]4(C)[C@H](c5ccoc5)OC(=O)[C@H]5O[C@]54[C@]2(C)/C(=N\OCCN2CCCCC2)C[C@@H]13.Cl` returned a pKa of 8.87.

Tested on in the next data set: not listed separately
Nature of the data set: Partition coefficient, log D of the compound at pH 7.4. The class given is physicochemical. The following applies: octanol/water.
The compound `CN(C)CCO/N=C1/C[C@H]2C(C)(C)O[C@H]3CC(=O)OC[C@]32[C@H]2CC[C@]3(C)C(=CC(=O)O[C@H]3c3ccoc3)[C@]12C.Cl` showed a logD of 0.32.

The compound `CN(C)CCCO/N=C1/C[C@H]2C(C)(C)O[C@H]3CC(=O)OC[C@]32[C@H]2CC[C@]3(C)C(=CC(=O)O[C@H]3c3ccoc3)[C@]12C.Cl` showed a logD of 0.19.

`CC1(C)O[C@H]2CC(=O)OC[C@]23[C@H]2CC[C@@]4(C)[C@H](c5ccoc5)OC(=O)[C@H]5O[C@]54[C@]2(C)/C(=N\OCCN2CCCCC2)C[C@@H]13.Cl` came in with a logD of 0.44.

Tested on in the next data set: not listed separately
Put plainly: Intrinsic aqueous solubility of the compound. The class given is physicochemical. The following applies: read-out: Intrinsic_solubility. The method in brief:
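Determined on a Gemini Profiler by potentiometric titration (Avdeef–Bucher method), which also gave pKa; logD at pH 7.4.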
Turning to `CN(C)CCO/N=C1/C[C@H]2C(C)(C)O[C@H]3CC(=O)OC[C@]32[C@H]2CC[C@]3(C)C(=CC(=O)O[C@H]3c3ccoc3)[C@]12C.Cl`, the solubility was 28.9 mg/mL.

Regarding `CN(C)CCCO/N=C1/C[C@H]2C(C)(C)O[C@H]3CC(=O)OC[C@]32[C@H]2CC[C@]3(C)C(=CC(=O)O[C@H]3c3ccoc3)[C@]12C.Cl`, the solubility stood at 9.4 mg/mL.

For `CC1(C)O[C@H]2CC(=O)OC[C@]23[C@H]2CC[C@@]4(C)[C@H](c5ccoc5)OC(=O)[C@H]5O[C@]54[C@]2(C)/C(=N\OCCN2CCCCC2)C[C@@H]13.Cl`, the solubility was found to be 25.3 mg/mL.

Tested on in the next data set: not listed separately
Nature of the data set: Equilibrium solubility of the compound by classical saturation shake flask method. The class given is physicochemical.
Settings: not given
The method, boiled down: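 Equilibrium solubility measured by the classical saturation shake-flask method.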
`CC1(C)O[C@H]2CC(=O)OC[C@@]23[C@H]1CC(=O)[C@@]1(C)C2=CC(=O)O[C@H](c4ccoc4)[C@]2(C)CC[C@@H]13` [DESOXYLIMONIN] displayed a solubility (thermodynamic) of less than 0.005 mg/mL.

Compound `CC1(C)O[C@H]2CC(=O)OC[C@]23[C@H]2CC[C@@]4(C)[C@H](c5ccoc5)OC(=O)[C@H]5O[C@]54[C@]2(C)C(=O)C[C@@H]13` [LIMONIN] returned a solubility (thermodynamic) of less than 0.005 mg/mL.

The next data set relates to Mus musculus. Put plainly: Analgesic activity in mouse assessed as inhibition of acetic acid-induced writhing at 70 mg/kg, ig administered 1 hr before acetic acid challenge measured after 15 mins. The class given is functional. The settings on record: po, route intragastric. The method in brief:
(§1)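 Mice dosed by gavage with compound suspended in 0.5% CMC-Na; the model group got vehicle only. 1 h later, 0.7% acetic acid in saline was injected i.p. at 0.1 ml/10 g body weight. Writhes were counted 15 min after the stimulus. Results are mean ± SEM, n = 8.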
(In writhing tests, fewer writhes than in controls are read as antinociception.)
For `CC1(C)O[C@H]2CC(=O)OC[C@@]23[C@H]1CC(=O)[C@@]1(C)C2=CC(=O)O[C@H](c4ccoc4)[C@]2(C)CC[C@@H]13` [DESOXYLIMONIN], the inhibition in vivo at 70 mg/kg turned out to be 24.6%.

As for `CC1(C)O[C@H]2CC(=O)OC[C@]23[C@H]2CC[C@@]4(C)[C@H](c5ccoc5)OC(=O)[C@H]5O[C@]54[C@]2(C)C(=O)C[C@@H]13` [LIMONIN], the inhibition in vivo at 70 mg/kg is 45.9%.

As to `CN(C)CCO/N=C1/C[C@H]2C(C)(C)O[C@H]3CC(=O)OC[C@]32[C@H]2CC[C@]3(C)C(=CC(=O)O[C@H]3c3ccoc3)[C@]12C.Cl`, the inhibition in vivo at 70 mg/kg worked out at 30%.

`CN(C)CCCO/N=C1/C[C@H]2C(C)(C)O[C@H]3CC(=O)OC[C@]32[C@H]2CC[C@]3(C)C(=CC(=O)O[C@H]3c3ccoc3)[C@]12C.Cl`: the inhibition in vivo at 70 mg/kg was 60.7%.

With `CC1(C)O[C@H]2CC(=O)OC[C@]23[C@H]2CC[C@@]4(C)[C@H](c5ccoc5)OC(=O)[C@H]5O[C@]54[C@]2(C)/C(=N\OCCN2CCCCC2)C[C@@H]13.Cl`, the inhibition in vivo at 70 mg/kg was found to be 70.5%.

For a further data set, the system named is Mus musculus. Nature of the data set: Analgesic activity in mouse assessed as inhibition of acetic acid-induced writhing at 200 mg/kg, ig administered 1 hr before acetic acid challenge measured after 15 mins. The class given is functional. The settings on record: po, route intragastric. The method in brief:
as §1
Take `CC(=O)Oc1ccccc1C(=O)O` [ASPIRIN]: the inhibition in vivo at 200 mg/kg is 71.8%.

The test system of a further data set is Mus musculus. Put plainly: Analgesic activity in mouse assessed as increase in tail-curl latency time at 100 mg/kg, ig measured after 30 to 90 mins by tail-immersion test. The class given is functional, organism-based. On the set-up: dose 100 mg/kg.
Settings: not given
The method in brief: (§2)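 Mice dosed by gavage with 100 mg/kg suspended in 0.5% CMC-Na. Tail-curl latency in the tail-immersion test was recorded before dosing and at 30, 60, 90 and 120 min afterward. Results are given as mean ± SEM (n = 8), with one-way ANOVA against control.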
With `CC1(C)O[C@H]2CC(=O)OC[C@]23[C@H]2CC[C@@]4(C)[C@H](c5ccoc5)OC(=O)[C@H]5O[C@]54[C@]2(C)/C(=N\OCCN2CCCCC2)C[C@@H]13.Cl`, the outcome was Active.

Another data set has as its system Mus musculus. Nature of the data set: Analgesic activity in mouse assessed as increase in tail-curl latency time at 100 mg/kg, ig measured after 60 mins by tail-immersion test. The class given is functional, organism-based. Details: dose 100 mg/kg.
Settings: not given
The method, boiled down:
as §2
For the compound `CN(C)CCO/N=C1/C[C@H]2C(C)(C)O[C@H]3CC(=O)OC[C@]32[C@H]2CC[C@]3(C)C(=CC(=O)O[C@H]3c3ccoc3)[C@]12C.Cl`, the outcome was Active.

Turning to `CN(C)CCCO/N=C1/C[C@H]2C(C)(C)O[C@H]3CC(=O)OC[C@]32[C@H]2CC[C@]3(C)C(=CC(=O)O[C@H]3c3ccoc3)[C@]12C.Cl`, the result was Active.

Consider `CC1(C)O[C@H]2CC(=O)OC[C@]23[C@H]2CC[C@@]4(C)[C@H](c5ccoc5)OC(=O)[C@H]5O[C@]54[C@]2(C)/C(=N\OCCN2CCCCC2)C[C@@H]13.Cl`, for which the result was Active.

Another data set deals with Mus musculus. Nature of the data set: Antiinflammatory activity in mouse assessed as xylene-induced ear swollen extent at 100 mg/kg, ig administered 90 mins prior to xylene challenge measured after 30 mins (reference value: 132.8 +/-16.3%). The class given is functional. The following applies: route intragastric. The method, boiled down:
(§3)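 Mice were given compound by gavage as a suspension in 0.5% CMC-Na; the vehicle group got 0.5% CMC-Na. 90 min later, 25 µl xylene was applied to both surfaces of the right ear, with the left ear as control. Mice were killed 30 min later. 8 mm punches were taken from both ears and weighed, and swelling was expressed relative to the left ear weight. Results are mean ± SEM, n = 8.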
For `CC1(C)O[C@H]2CC(=O)OC[C@@]23[C@H]1CC(=O)[C@@]1(C)C2=CC(=O)O[C@H](c4ccoc4)[C@]2(C)CC[C@@H]13` [DESOXYLIMONIN], the Ear swelling extent came to 111.7%.

Turning to `CC1(C)O[C@H]2CC(=O)OC[C@]23[C@H]2CC[C@@]4(C)[C@H](c5ccoc5)OC(=O)[C@H]5O[C@]54[C@]2(C)C(=O)C[C@@H]13` [LIMONIN], the Ear swelling extent was found to be 89.3%.

With `CN(C)CCO/N=C1/C[C@H]2C(C)(C)O[C@H]3CC(=O)OC[C@]32[C@H]2CC[C@]3(C)C(=CC(=O)O[C@H]3c3ccoc3)[C@]12C.Cl`, the Ear swelling extent was 100.2%.

`CN(C)CCCO/N=C1/C[C@H]2C(C)(C)O[C@H]3CC(=O)OC[C@]32[C@H]2CC[C@]3(C)C(=CC(=O)O[C@H]3c3ccoc3)[C@]12C.Cl`: the Ear swelling extent is given as 97.8%.

Take `CC1(C)O[C@H]2CC(=O)OC[C@]23[C@H]2CC[C@@]4(C)[C@H](c5ccoc5)OC(=O)[C@H]5O[C@]54[C@]2(C)/C(=N\OCCN2CCCCC2)C[C@@H]13.Cl`: the Ear swelling extent is on record as 60.1%.

For a further data set, the system named is Mus musculus. Put plainly: Antiinflammatory activity in mouse assessed as inhibition of xylene-induced ear swelling at 100 mg/kg, ig administered 90 mins prior to xylene challenge measured after 30 mins. The class given is functional. The following applies: po, route intragastric. The method in brief:
as §3
On to `CC1(C)O[C@H]2CC(=O)OC[C@@]23[C@H]1CC(=O)[C@@]1(C)C2=CC(=O)O[C@H](c4ccoc4)[C@]2(C)CC[C@@H]13` [DESOXYLIMONIN], for which the inhibition in vivo at 100 mg/kg is 15.9%.

For `CC1(C)O[C@H]2CC(=O)OC[C@]23[C@H]2CC[C@@]4(C)[C@H](c5ccoc5)OC(=O)[C@H]5O[C@]54[C@]2(C)C(=O)C[C@@H]13` [LIMONIN], the inhibition in vivo at 100 mg/kg amounted to 32.7%.

For the compound `CN(C)CCO/N=C1/C[C@H]2C(C)(C)O[C@H]3CC(=O)OC[C@]32[C@H]2CC[C@]3(C)C(=CC(=O)O[C@H]3c3ccoc3)[C@]12C.Cl`, the inhibition in vivo at 100 mg/kg worked out at 24.6%.

Take `CN(C)CCCO/N=C1/C[C@H]2C(C)(C)O[C@H]3CC(=O)OC[C@]32[C@H]2CC[C@]3(C)C(=CC(=O)O[C@H]3c3ccoc3)[C@]12C.Cl`: the inhibition in vivo at 100 mg/kg was determined as 26.4%.

As to `CC1(C)O[C@H]2CC(=O)OC[C@]23[C@H]2CC[C@@]4(C)[C@H](c5ccoc5)OC(=O)[C@H]5O[C@]54[C@]2(C)/C(=N\OCCN2CCCCC2)C[C@@H]13.Cl`, the inhibition in vivo at 100 mg/kg was determined as 54.8%.

The subject of a further data set is Mus musculus. Nature of the data set: Analgesic activity in mouse assessed as increase in tail-curl latency time at 100 mg/kg, ig measured after 30 to 120 mins by tail-immersion test. The class given is functional, organism-based. On the set-up: dose 100 mg/kg.
Settings: not given
The method in brief:
as §2
Take `CC1(C)O[C@H]2CC(=O)OC[C@@]23[C@H]1CC(=O)[C@@]1(C)C2=CC(=O)O[C@H](c4ccoc4)[C@]2(C)CC[C@@H]13` [DESOXYLIMONIN]: the outcome was inactive.

The species entered for a further data set is Mus musculus. Put plainly: animal or person. The following applies: Ear, po, read-out: INH.
As for `COc1ccc2cc([C@H](C)C(=O)O)ccc2c1` [NAPROXEN], the inhibition in vivo at 150 mg/kg was found to be 36.6%.
